We go through four compounds from article PMC5189635 (ChemMedChem, 2016).

The subject of one assay is E. coli C291-b1. Description: MIC, E. coli C291-b1. Format: cell-based.
Another assay concerns Klebisiella spp. Nature of the assay: MIC, Klebisiella spp. Format: cell-based.
Another assay has as its system K. pneumoniae BARB 105. Description: MIC, K. pneumoniae BARB 105. The class given is cell-based.
For assay [1], the system named is P. aeruginosa T15464 (MDR). Nature of the assay: MIC, P. aeruginosa T15464. Format: cell-based.
For a further assay, the system named is A. baumanii ATCC9955. Nature of the assay: MIC, A. baumanii ATCC9955. The class given is cell-based.
For another assay, the system named is S. typhimurium SL1344. Description: MIC, S. typhimurium SL1344. Format: cell-based.
A further assay concerns E. coli NR698. Description: Bacteriostatic effect. Format: cell-based. The note with it: Addition None.
A further assay deals with E. coli MC4100. Nature of the assay: Bacteriostatic effect. The class given is cell-based.
Assay [2] concerns Shigella flexneri ATCC12022. Nature of the assay: Bacteriostatic effect. Format: cell-based. The method, boiled down:
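Broth microdilution per CLSI guidelines: LB with 0.2% glucose, exponential-phase cells (OD600 ≈ 0.5), 2% DMSO final. Permeabilizer, where added, was PMBN 25 μg/mL or NAB7061 4 μg/mL. Incubated 24 h at 37 °C with shaking at 250 rpm. Run in triplicate in three separate experiments. MIC is the lowest concentration with no growth.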

Another assay addresses H+-ATPase (Escherichia coli, UniProt P0ABB0+P0ABB4). Nature of the assay: In vitro ATPase activity, H+-ATPase. Format: biochemical. The note with it: read-out: ATPase activity IC50.
The next assay deals with SpuB ATPase (Pseudomonas aeruginosa, UniProt Q9I6J3). Nature of the assay: In vitro ATPase activity, SpuB. The class given is biochemical. To be noted: read-out: ATPase activity IC50.
A further assay has as its target PaSecA (Pseudomonas aeruginosa, UniProt Q9LCT3). To be noted: read-out: Protein translocation IC50; PaSecA-liposomes; published RB; cited from earlier work.
The mark [3] stands for this setting: E. coli C291-b1, NAB7061 4 μg/mL.
The mark [4] stands for this setting: Klebisiella spp., Addition None.
Setting [5] is: Klebisiella spp., NAB7061 4 μg/mL.
Setting [6] is: K. pneumoniae BARB 105, NAB7061 4 μg/mL.
Setting [7] is: K. pneumoniae BARB 105, PMBN 25 μg/mL.
Where [8] appears, read: P. aeruginosa T15464 (MDR), NAB7061 4 μg/mL.
Where [9] appears, read: P. aeruginosa T15464 (MDR), PMBN 3 μg/mL.
[10] abbreviates: Pseudomonas aeruginosa, read-out: MIC100.
The mark [11] stands for this setting: A. baumanii ATCC9955, NAB7061 4 μg/mL.
The mark [12] stands for this setting: A. baumanii ATCC9955, PMBN 25 μg/mL.
[13] abbreviates: Acinetobacter baumannii, ATCC9955.
Where [14] appears, read: S. typhimurium SL1344, NAB7061 4 μg/mL.
Where [15] appears, read: S. typhimurium SL1344, PMBN 25 μg/mL.
[16] abbreviates: Salmonella enterica, TYPHIMURIUM
The mark [17] stands for this setting: Klebisiella spp., PMBN 25 μg/mL.

pIC50: −log10 of the molar value. Values after ≈ are worked out from the molar mass of the structure shown. Where two headings read alike, the source gives them in different places. Marks after values point to notes of the source that are not given here. A value given as a limit tells only on which side of the number the result lay.

Sequence of H+-ATPase (P0ABB0 whole entry): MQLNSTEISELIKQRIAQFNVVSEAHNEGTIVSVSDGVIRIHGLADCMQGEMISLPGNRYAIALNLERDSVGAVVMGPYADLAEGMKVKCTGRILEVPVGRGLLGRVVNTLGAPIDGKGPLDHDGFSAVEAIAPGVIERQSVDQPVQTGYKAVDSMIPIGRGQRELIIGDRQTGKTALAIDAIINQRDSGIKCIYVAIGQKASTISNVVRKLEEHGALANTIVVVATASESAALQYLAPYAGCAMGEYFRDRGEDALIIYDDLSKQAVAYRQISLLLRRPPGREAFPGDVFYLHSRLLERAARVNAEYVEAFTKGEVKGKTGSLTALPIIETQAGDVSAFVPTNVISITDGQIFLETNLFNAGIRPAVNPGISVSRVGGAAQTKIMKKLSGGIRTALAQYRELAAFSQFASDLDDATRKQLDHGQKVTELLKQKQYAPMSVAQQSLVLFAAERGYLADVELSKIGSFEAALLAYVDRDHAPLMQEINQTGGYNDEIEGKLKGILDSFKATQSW
Sequence of H+-ATPase (P0ABB4 2-460): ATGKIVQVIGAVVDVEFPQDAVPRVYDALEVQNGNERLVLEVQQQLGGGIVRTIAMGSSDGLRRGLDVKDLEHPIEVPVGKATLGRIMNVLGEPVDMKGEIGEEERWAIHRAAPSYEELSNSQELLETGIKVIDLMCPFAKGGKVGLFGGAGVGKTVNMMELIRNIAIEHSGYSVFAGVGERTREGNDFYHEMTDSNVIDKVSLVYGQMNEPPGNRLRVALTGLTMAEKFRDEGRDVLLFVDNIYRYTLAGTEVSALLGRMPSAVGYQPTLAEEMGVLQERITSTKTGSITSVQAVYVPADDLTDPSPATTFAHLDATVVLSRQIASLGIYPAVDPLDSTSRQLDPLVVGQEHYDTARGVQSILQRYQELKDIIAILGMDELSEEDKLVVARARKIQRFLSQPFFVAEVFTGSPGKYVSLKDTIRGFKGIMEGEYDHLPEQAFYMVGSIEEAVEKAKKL
Sequence of H+-ATPase (P0ABA6 whole entry, further chain): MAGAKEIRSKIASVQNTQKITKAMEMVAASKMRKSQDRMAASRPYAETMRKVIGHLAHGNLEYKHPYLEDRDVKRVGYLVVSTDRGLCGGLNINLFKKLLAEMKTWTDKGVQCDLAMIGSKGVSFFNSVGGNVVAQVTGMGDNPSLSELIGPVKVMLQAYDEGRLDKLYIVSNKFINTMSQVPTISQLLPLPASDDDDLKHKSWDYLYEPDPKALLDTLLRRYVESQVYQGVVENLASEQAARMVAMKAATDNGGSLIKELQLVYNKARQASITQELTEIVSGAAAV
Sequence of PaSecA (Q9LCT3 whole entry): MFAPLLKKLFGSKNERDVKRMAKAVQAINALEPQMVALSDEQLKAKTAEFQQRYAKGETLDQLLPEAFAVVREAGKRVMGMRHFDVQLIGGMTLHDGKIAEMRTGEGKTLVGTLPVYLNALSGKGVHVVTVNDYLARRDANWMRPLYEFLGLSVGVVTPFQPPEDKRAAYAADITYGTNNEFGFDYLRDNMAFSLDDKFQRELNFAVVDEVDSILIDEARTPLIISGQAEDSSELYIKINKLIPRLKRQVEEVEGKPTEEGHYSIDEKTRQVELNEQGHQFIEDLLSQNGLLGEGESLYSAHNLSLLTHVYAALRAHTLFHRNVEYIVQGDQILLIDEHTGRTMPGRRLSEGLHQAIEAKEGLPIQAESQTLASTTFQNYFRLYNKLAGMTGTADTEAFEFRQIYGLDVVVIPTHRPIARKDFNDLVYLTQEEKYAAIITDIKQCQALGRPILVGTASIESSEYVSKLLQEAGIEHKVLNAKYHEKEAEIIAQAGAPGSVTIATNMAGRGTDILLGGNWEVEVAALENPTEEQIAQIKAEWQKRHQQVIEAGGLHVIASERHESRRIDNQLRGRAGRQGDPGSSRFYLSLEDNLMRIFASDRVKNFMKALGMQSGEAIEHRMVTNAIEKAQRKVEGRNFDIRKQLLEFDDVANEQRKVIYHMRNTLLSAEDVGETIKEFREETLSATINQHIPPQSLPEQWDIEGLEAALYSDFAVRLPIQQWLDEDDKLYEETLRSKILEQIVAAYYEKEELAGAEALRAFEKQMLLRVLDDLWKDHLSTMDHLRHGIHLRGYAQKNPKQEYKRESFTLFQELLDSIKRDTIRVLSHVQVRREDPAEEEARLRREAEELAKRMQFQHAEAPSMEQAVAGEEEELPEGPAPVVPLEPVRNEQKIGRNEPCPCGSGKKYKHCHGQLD

Turning to `CC1(C)S[C@@H]2[C@H](NC(=O)C(C(=O)O)c3ccccc3)C(=O)N2[C@H]1C(=O)O` (stereo partly shown) [Carbenicillin], the MIC was >1,000 μg/mL in the assay with E. coli C291-b1 (setting [3]); >1,000 μg/mL in the assay with E. coli C291-b1 (E. coli C291-b1, PMBN 25 μg/mL); more than 1000 µg/mL against E. coli C291-b1 (Escherichia coli, C291B1); more than 1250 µg/mL in the assay with Klebisiella spp.; >1,250 μg/mL with Klebisiella spp. (setting [4]); >1,250 μg/mL with Klebisiella spp. (setting [5]). In addition, the MIC in the assay on K. pneumoniae BARB 105 (setting [6]) was >1,000 μg/mL; with K. pneumoniae BARB 105 (setting [7]) it was >1,000 μg/mL; with K. pneumoniae BARB 105 (Klebsiella pneumoniae, BARB105), more than 1000 µg/mL; in assay [1] (setting [8]), >1,000 μg/mL; in [1] (setting [9]), >1,000 μg/mL; in assay [1] (Pseudomonas aeruginosa), more than 1000 µg/mL. The MIC in assay [1] (setting [10]) is more than 1000 µg/mL; in the assay on A. baumanii ATCC9955 (setting [11]), >1,000 μg/mL; in the assay on A. baumanii ATCC9955 (setting [12]) it was >1,000 μg/mL; with A. baumanii ATCC9955 (setting [13]), more than 1000 µg/mL; in the assay on S. typhimurium SL1344 (setting [14]), more than 500 µg/mL; against S. typhimurium SL1344 (setting [15]), more than 500 µg/mL. In the assay on S. typhimurium SL1344 (setting [16]), this compound showed an MIC of more than 500 µg/mL.
On to `O=C1OC2(c3cc(I)c(O)c(I)c3Oc3c2cc(I)c(O)c3I)c2c(Cl)c(Cl)c(Cl)c(Cl)c21` [RB, Rose Bengal], for which the MIC against E. coli NR698 was 4.5 µg/mL (≈ 4.62 µM); against E. coli MC4100 (E. coli MC4100, Addition None) it was >1,272 ^* μg/mL; in the assay with E. coli MC4100 (E. coli MC4100, NAB7061 4 μg/mL), 2.0 µg/mL (≈ 2.05 µM); in the assay on E. coli MC4100 (E. coli MC4100, PMBN 25 μg/mL), 15.9 µg/mL (≈ 16.3 µM); in assay [2] (Shigella flexneri ATCC12022, NAB7061 4 μg/mL) it was 1.6 µg/mL (≈ 1.64 µM); in assay [2] (Shigella flexneri ATCC12022, PMBN 25 μg/mL) it was 7.5 µg/mL (≈ 7.7 µM). Moreover, the MIC was >1,272 ^* μg/mL in the assay on E. coli C291-b1 (E. coli C291-b1, Addition None); >254 ^* μg/mL in the assay on E. coli C291-b1 (setting [3]); 3.2 µg/mL (≈ 3.29 µM) in the assay on E. coli C291-b1 (E. coli C291-b1, PMBN 25 μg/mL); >1,272 ^* μg/mL with Klebisiella spp. (setting [4]); >254 ^* μg/mL in the assay on Klebisiella spp. (setting [5]); >254 ^* μg/mL against Klebisiella spp. (setting [17]). The MIC against K. pneumoniae BARB 105 (K. pneumoniae BARB 105, Addition None) is >1,272 ^* μg/mL; with K. pneumoniae BARB 105 (setting [6]), >254 ^* μg/mL; in the assay with K. pneumoniae BARB 105 (setting [7]) it was 25.4 µg/mL (≈ 26.1 µM); in assay [1] (P. aeruginosa T15464 (MDR), Addition None), >1,272 ^* μg/mL; in [1] (setting [8]), 3.2 µg/mL (≈ 3.29 µM); in assay [1] (setting [9]), 0.4 µg/mL (≈ 0.411 µM). In addition, the MIC with A. baumanii ATCC9955 (A. baumanii ATCC9955, Addition None) was >1,272 ^* μg/mL; in the assay on A. baumanii ATCC9955 (setting [11]), 127.2 µg/mL (≈ 131 µM); against A. baumanii ATCC9955 (setting [12]), 80.6 µg/mL (≈ 82.8 µM); against S. typhimurium SL1344 (S. typhimurium SL1344, Addition None), >1,272 ^* μg/mL; with S. typhimurium SL1344 (setting [14]), 254 µg/mL (≈ 261 µM); in the assay with S. typhimurium SL1344 (setting [15]) it was 17 µg/mL (≈ 17.5 µM). The pIC50 on H+-ATPase is 4.22; at SpuB ATPase it was less than 3.70; at PaSecA, 6.00.
Take `CN[C@H](CC(C)C)C(=O)N[C@H]1C(=O)N[C@@H](CC(N)=O)C(=O)N[C@H]2C(=O)N[C@H]3C(=O)N[C@H](C(=O)N[C@H](C(=O)O)c4cc(O)cc(O)c4-c4cc3ccc4O)[C@H](O)c3ccc(c(Cl)c3)Oc3cc2cc(c3O[C@@H]2O[C@H](CO)[C@@H](O)[C@H](O)[C@H]2O[C@H]2C[C@](C)(N)[C@H](O)[C@H](C)O2)Oc2ccc(cc2Cl)[C@H]1O` [Vancomycin]: the MIC against E. coli MC4100 (Escherichia coli, MC4100, E. coli MC4100, Addition None) was 250 µg/mL (≈ 173 µM); in the assay with E. coli MC4100 (Escherichia coli, MC4100, E. coli MC4100, PMBN 25 μg/mL), 31.3 µg/mL (≈ 21.6 µM); in assay [2] (Shigella flexneri, ATCC12022, Shigella flexneri ATCC12022, Addition None) it was more than 250 µg/mL; in assay [2] (Shigella flexneri, ATCC12022, Shigella flexneri ATCC12022, NAB7061 4 μg/mL), 250 µg/mL (≈ 173 µM); in assay [2] (Shigella flexneri, ATCC12022, Shigella flexneri ATCC12022, PMBN 25 μg/mL), 62.5 µg/mL (≈ 43.1 µM); against E. coli C291-b1 (Escherichia coli, C291B1, E. coli C291-b1, Addition None), more than 250 µg/mL. The MIC against E. coli C291-b1 (Escherichia coli, C291B1, E. coli C291-b1, NAB7061 4 μg/mL) was 125 µg/mL (≈ 86.3 µM); with E. coli C291-b1 (Escherichia coli, C291B1, E. coli C291-b1, PMBN 25 μg/mL), 31 µg/mL (≈ 21.4 µM); in the assay with Klebisiella spp. (setting [4]) it was 1000 µg/mL (≈ 690 µM); in the assay on Klebisiella spp. (setting [5]), 250 µg/mL (≈ 173 µM); in the assay on Klebisiella spp. (setting [17]) it was 250 µg/mL (≈ 173 µM); against K. pneumoniae BARB 105 (Klebsiella pneumoniae, BARB105, K. pneumoniae BARB 105, Addition None), more than 1000 µg/mL. Also, the MIC against K. pneumoniae BARB 105 (Klebsiella pneumoniae, BARB105, K. pneumoniae BARB 105, NAB7061 4 μg/mL) is 1000 µg/mL (≈ 690 µM); against K. pneumoniae BARB 105 (Klebsiella pneumoniae, BARB105, K. pneumoniae BARB 105, PMBN 25 μg/mL) it was 500 µg/mL (≈ 345 µM); in assay [1] (Pseudomonas aeruginosa, P. aeruginosa T15464 (MDR), Addition None), more than 1000 µg/mL; in assay [1] (Pseudomonas aeruginosa, P. aeruginosa T15464 (MDR), NAB7061 4 μg/mL), more than 1000 µg/mL; in [1] (Pseudomonas aeruginosa, P. aeruginosa T15464 (MDR), PMBN 3 μg/mL) it was 31 µg/mL (≈ 21.4 µM); in [1] (Pseudomonas aeruginosa, read-out: MIC100, clinical MDR P. aeruginosa strain T15464) it was more than 1000 µg/mL. Further, the MIC was 250 µg/mL (≈ 173 µM) with A. baumanii ATCC9955 (setting [11]); 250 µg/mL (≈ 173 µM) in the assay with A. baumanii ATCC9955 (setting [12]); 250 µg/mL (≈ 173 µM) with A. baumanii ATCC9955 (setting [13]); more than 250 µg/mL in the assay with S. typhimurium SL1344 (setting [14]); more than 250 µg/mL against S. typhimurium SL1344 (setting [16]).
Regarding `CC[C@H]1OC(=O)[C@H](C)[C@@H](O[C@H]2C[C@@](C)(OC)[C@@H](O)[C@H](C)O2)[C@H](C)[C@@H](O[C@@H]2O[C@H](C)C[C@H](N(C)C)[C@H]2O)[C@](C)(O)C[C@@H](C)C(=O)[C@H](C)[C@@H](O)[C@]1(C)O` [erythromycin], the MIC in assay [1] (setting [10]) was more than 1000 µg/mL.

In general, pIC50 refers to −log10 of the IC50, conventionally taken in molar units.
